Source: ChEMBL document CHEMBL1124094, “Synthesis and pharmacological activity of angiotensin converting enzyme inhibitors: N-(mercaptoacyl)-4-substituted-(S)-prolines” (J Med Chem, 1988)
Active and inactive are the calls of the source. The calls are words filed in the database; no cut-off is given here.

Tests used:
[1] = target: T1, Angiotensin-converting enzyme (Oryctolagus cuniculus) (UniProt P12822); assay: In vitro inhibition of Angiotensin I converting enzyme relative to captopril(=1)
T1 sequence (whole entry): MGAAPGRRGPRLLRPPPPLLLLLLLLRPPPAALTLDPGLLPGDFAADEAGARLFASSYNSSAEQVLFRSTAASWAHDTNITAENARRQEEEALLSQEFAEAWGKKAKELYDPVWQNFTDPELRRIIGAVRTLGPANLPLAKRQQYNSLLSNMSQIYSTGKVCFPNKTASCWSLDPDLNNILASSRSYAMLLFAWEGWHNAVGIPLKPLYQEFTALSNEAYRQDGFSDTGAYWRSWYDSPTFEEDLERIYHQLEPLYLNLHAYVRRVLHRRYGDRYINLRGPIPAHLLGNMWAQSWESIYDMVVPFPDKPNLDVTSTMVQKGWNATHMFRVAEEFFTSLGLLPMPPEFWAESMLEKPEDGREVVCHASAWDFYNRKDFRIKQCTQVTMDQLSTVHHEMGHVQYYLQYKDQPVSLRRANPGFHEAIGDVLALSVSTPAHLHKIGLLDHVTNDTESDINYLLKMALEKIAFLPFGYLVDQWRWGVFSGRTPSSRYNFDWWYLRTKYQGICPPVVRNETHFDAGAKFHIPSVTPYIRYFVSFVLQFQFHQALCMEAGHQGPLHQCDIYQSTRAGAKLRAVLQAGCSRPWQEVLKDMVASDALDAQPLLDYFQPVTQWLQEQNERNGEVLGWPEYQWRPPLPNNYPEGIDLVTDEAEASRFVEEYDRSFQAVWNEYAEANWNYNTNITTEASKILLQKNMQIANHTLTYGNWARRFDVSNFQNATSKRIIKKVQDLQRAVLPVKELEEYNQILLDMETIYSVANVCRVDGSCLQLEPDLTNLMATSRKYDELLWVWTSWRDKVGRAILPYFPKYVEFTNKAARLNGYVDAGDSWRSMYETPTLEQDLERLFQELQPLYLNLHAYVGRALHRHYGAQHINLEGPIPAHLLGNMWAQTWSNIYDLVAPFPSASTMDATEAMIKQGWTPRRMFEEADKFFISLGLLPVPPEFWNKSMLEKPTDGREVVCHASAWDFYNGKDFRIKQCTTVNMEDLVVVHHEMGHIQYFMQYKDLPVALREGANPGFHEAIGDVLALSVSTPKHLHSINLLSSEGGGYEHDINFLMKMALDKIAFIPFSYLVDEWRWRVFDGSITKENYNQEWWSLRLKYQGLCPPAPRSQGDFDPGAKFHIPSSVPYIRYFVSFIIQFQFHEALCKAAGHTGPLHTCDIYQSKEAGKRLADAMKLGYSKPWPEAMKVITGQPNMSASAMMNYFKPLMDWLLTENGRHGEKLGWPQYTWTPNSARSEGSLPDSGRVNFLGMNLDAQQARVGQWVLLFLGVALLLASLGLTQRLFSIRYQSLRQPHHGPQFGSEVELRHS
In short: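 Crude ACE from rabbit lung acetone powder extracted in 50 mM potassium phosphate pH 8.3, spun 40000g. Final assay: 100 mM phosphate pH 8.3, 300 mM NaCl, 5 mM hippuryl-His-Leu; enzyme added last, 30 min at 37 °C, stopped with HCl. Hippuric acid extracted into EtOAc, dried, redissolved in water, read by absorbance.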

[2] = target: T2, Angiotensin-converting enzyme (Rattus norvegicus) (UniProt P47820); assay: In vivo inhibition of Angiotensin I converting enzyme at 100ug/Kg in anaesthetized rats;o denotes 'Inactive'; format: organism-based
T2 sequence (whole entry): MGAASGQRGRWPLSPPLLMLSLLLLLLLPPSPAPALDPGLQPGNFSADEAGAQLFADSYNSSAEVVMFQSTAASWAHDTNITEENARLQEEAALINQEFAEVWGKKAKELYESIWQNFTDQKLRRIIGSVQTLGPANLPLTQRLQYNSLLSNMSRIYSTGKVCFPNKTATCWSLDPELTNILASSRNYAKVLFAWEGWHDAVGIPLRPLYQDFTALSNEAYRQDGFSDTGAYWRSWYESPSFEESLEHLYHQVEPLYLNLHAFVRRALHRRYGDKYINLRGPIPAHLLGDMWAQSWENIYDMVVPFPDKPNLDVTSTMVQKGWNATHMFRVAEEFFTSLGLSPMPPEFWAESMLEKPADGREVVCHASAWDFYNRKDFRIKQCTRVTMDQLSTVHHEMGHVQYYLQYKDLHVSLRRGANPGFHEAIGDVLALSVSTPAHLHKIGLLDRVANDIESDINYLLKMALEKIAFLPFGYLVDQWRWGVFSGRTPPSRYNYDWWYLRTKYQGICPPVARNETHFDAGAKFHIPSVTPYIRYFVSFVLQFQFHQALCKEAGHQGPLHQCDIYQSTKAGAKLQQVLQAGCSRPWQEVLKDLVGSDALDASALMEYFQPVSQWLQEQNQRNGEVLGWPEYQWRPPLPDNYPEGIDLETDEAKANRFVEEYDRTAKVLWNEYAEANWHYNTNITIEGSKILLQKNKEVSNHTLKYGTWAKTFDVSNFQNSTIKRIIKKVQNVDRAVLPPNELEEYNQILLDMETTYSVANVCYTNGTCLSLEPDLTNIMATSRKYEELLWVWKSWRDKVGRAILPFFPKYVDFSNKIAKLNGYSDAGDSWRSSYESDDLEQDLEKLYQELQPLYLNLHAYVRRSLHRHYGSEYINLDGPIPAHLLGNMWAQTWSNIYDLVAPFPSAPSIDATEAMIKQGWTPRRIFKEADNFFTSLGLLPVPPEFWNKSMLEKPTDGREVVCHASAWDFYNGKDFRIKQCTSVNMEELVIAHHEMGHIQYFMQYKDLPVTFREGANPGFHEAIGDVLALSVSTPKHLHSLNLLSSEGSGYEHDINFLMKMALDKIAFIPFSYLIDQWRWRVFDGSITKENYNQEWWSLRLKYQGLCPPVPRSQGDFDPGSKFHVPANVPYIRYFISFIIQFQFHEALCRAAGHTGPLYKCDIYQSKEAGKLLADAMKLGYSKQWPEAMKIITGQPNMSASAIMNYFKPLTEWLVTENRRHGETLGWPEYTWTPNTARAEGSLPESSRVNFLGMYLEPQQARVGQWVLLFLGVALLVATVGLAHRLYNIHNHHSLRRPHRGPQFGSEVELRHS
In short: (§1)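 Sprague–Dawley rats under inactin (100 mg/kg) or dial urethane; carotid and jugular cannulas, arterial blood pressure recorded. Angiotensin I response as percent of control; ID50 by linear regression.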

[3] = target: T2, Angiotensin-converting enzyme (Rattus norvegicus); assay: Compound was tested for bradykinin potentiation at 0.1 ug/kg dose; format: functional
[4] = target: T2, Angiotensin-converting enzyme (Rattus norvegicus); assay: (§2) In vivo inhibition of Angiotensin I converting enzyme in anaesthetized rats; format: organism-based; in short: as §1
[5] = target: T2, Angiotensin-converting enzyme (Rattus norvegicus); assay: as §2; format: organism-based; remark: listed apart in the source
[6] = target: T2, Angiotensin-converting enzyme (Rattus norvegicus); assay: In vivo inhibition of Angiotensin I converting enzyme at […] in anaesthetized rats.;z denotes 'Inactive'; format: organism-based; in short: as §1
Rattus norvegicus [7] = species on record: Rattus norvegicus; assay: Compound was tested peroral on the spontaneous hypertensive rat; format: functional
In short: (§3)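 Spontaneously hypertensive rats; drug in 0.4% methylcellulose, or water, saline or 5% ethanol. Aortic catheter via caudal artery under ether, rats conscious in restrainers; pressure averaged over 30 min, heart rate from pulse trace. Dosed after about 90 min, usually followed for 4 h.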

Rattus norvegicus [8] = assay: Compound was tested orally on the spontaneous hypertensive rat and blood pressure noted at half-hour interval; format: functional; in short: as §3
[9] = target: T2, Angiotensin-converting enzyme (Rattus norvegicus); assay: In vivo inhibition of Angiotensin I converting enzyme at […] in anaesthetized rats;z denotes 'Inactive'; format: organism-based; in short: as §1
Rattus norvegicus [10] = assay: Compound was tested for bradykinin potentiation at 0.1 ug/kg dose.; format: functional
[11] = target: T2, Angiotensin-converting enzyme (Rattus norvegicus); assay: In vivo inhibition of Angiotensin I converting enzyme at 100 ug/kg in anaesthetized rats; format: organism-based; in short: as §1
[12] = target: T2, Angiotensin-converting enzyme (Rattus norvegicus); assay: In vivo inhibition of Angiotensin I converting enzyme at 100ug/Kg in anaesthetized rats;z denotes 'Inactive'; format: organism-based; in short: as §1

Structure (SMILES) | relative potency [1] | Delta blood pressure [3] [mmHg] | further results
CO/N=C1\C[C@@H](C(=O)O)N(C(=O)C(C)CS)C1 (stereo not given in full) | 1 | – | –
COC1=C[C@@H](C(=O)O)N(C(=O)C(C)CS)C1 (stereo not given in full) | – | 52 | ID50 [2]: inactive
CC(CS)C(=O)N1C[C@H](OCCOc2ccccc2)C[C@H]1C(=O)O (stereo not given in full) | – | 9 | ID50 [2]: inactive
CC(CS)C(=O)N1C[C@H](OCc2ccccc2)C[C@H]1C(=O)O (stereo not given in full) | – | 47 | ID50 [4]: 0.508 mg/kg
CC(CS)C(=O)N1C[C@@H](N=[N+]=[N-])C[C@H]1C(=O)O (stereo not given in full) | 0.54 | – | –
CC(CS)C(=O)N1C[C@@H](OCc2ccccc2)C[C@H]1C(=O)O (stereo not given in full) | 0.56 | 40 | ID50 [6]: Inactive at 100 ug/kg
O=C(O)[C@@H]1CC2(CN1C(=O)CCS)SCCS2 | 2.6 | 38 | ID50 [5]: 0.078 mg/kg
O=C(O)[C@@H]1CC2(CN1C(=O)CCS)SCCCS2 | 1 | 19 | ID50 [5]: 0.01 mg/kg
CC(CS)C(=O)N1C[C@H](O)C[C@H]1C(=O)O (stereo not given in full) | – | 48 | ID50 [4]: 0.253 mg/kg
CC(CS)C(=O)N1C[C@@H](SCc2ccccc2)C[C@H]1C(=O)O (stereo not given in full) | – | 5 | ID50 [9]: Inactive at 100 ug/kg
CC(CS)C(=O)N1C[C@H](F)C[C@H]1C(=O)O (stereo not given in full) | – | 53 | ID50 [2]: inactive
CC(CS)C(=O)N1C[C@@H](Sc2ccccc2)C[C@H]1C(=O)O (stereo not given in full) | – | 22 | ID50 [4]: 0.544 mg/kg
CC(CS)C(=O)N1C[C@H](Oc2ccc(Cl)cc2)C[C@H]1C(=O)O (stereo not given in full) | – | 23 | ID50 [2]: inactive
CCOCCO[C@@H]1C[C@@H](C(=O)O)N(C(=O)C(C)CS)C1 (stereo not given in full) | – | 45 | ID50 [4]: 0.372 mg/kg
CC(CS)C(=O)N1C[C@@H](C#N)C[C@H]1C(=O)O (stereo not given in full) | – | 47 | ID50 [2]: inactive
CC(CS)C(=O)N1C[C@@H](F)C[C@H]1C(=O)O (stereo not given in full) | – | – | ID50 [11]: 0.581 mg/kg
CC(CS)C(=O)N1C[C@@H](SC2CCCCC2)C[C@H]1C(=O)O (stereo not given in full) | – | 6 | ID50 [12]: Inactive at 100 ug/kg
CS[C@H]1C[C@@H](C(=O)O)N(C(=O)C(C)CS)C1 (stereo not given in full) | – | – | ID50 [4]: 0.398 mg/kg
CC(CS)C(=O)N1C[C@@H](O)C[C@H]1C(=O)O (stereo not given in full) | – | 40 | ID50 [4]: 0.367 mg/kg

The next lines start with results.

relative potency [1] | Structure (SMILES) | Delta blood pressure [3] [mmHg] | further results
0.5 | CO[C@@H]1C[C@@H](C(=O)O)N(C(=O)C(C)CS)C1 (stereo not given in full) | – | ID50 [4]: 1.21 mg/kg
1 | CC(CS)C(=O)N1CC2(C[C@H]1C(=O)O)OCCO2 (stereo not given in full) | 43 | ID50 [5]: 0.065 mg/kg
1.26 | CC(CS)C(=O)N1CC2(C[C@H]1C(=O)O)SCCS2 (stereo not given in full) | 34 | SHR delta blood pressure (Rattus norvegicus [7]): 35 dec; SHR delta blood pressure (Rattus norvegicus [8]): 22 dec; ID50 [5]: 0.026 mg/kg
0.53 | CO[C@H]1C[C@@H](C(=O)O)N(C(=O)C(C)CS)C1 (stereo not given in full) | 60 | ID50 [4]: 0.073 mg/kg
1.07 | CC(CS)C(=O)N1CC2(C[C@H]1C(=O)O)SCCCS2 (stereo not given in full) | – | ID50 [5]: 0.048 mg/kg
4 | C[C@H](CS)C(=O)N1CC2(C[C@H]1C(=O)O)SCCS2 | – | Delta blood pressure (Rattus norvegicus [10]): 43 mmHg; SHR delta blood pressure (Rattus norvegicus [8]): 17 dec
0.9 | COC1(OC)C[C@@H](C(=O)O)N(C(=O)C(C)CS)C1 (stereo not given in full) | – | –
1 | CC(CS)C(=O)N1CC2(C[C@H]1C(=O)O)OCC(C)(C)CO2 (stereo not given in full) | 46 | Delta blood pressure (Rattus norvegicus [8]): 25 mmHg; ID50 [5]: 0.359 mg/kg
